Rows were chosen to be rich in hits. Some 2.5% of all compounds tested hit in one or more screens of this group.
MC4R barr agon = activates human MC4R beta-arrestin recruitment; activation, % at 8.9 µM; U2OS MC4R beta-arrestin complementation, luminescence; percent of melanotan II response, DMSO zero; AID 540308; 0.98% of 360,000 active; P32245;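 active means activation above a per-plate cutoff, the mean activation of sample wells on that plate plus 3 SD, cut at about 8% in these data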
Target sequence (P32245 whole entry, looked up): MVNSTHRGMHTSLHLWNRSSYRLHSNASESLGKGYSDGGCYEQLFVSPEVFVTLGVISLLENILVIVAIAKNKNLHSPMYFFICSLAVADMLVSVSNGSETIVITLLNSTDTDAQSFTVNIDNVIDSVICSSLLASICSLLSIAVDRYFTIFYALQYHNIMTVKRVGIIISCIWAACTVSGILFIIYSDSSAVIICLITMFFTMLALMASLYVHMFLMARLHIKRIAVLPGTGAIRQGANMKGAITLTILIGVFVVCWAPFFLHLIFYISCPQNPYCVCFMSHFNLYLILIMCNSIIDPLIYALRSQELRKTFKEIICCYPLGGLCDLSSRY
NALP1 yeast inh = inhibitors of NALP1 inflammasome in yeast; S. cerevisiae NALP1/ASC/caspase-1 growth, X-gal OD620, 72 h; inhibition, % at 10 µM; 0.61% of 280,000 active; AID 2071; in the data active means inhibition mostly above about 24%, no sharp cut-off; inactive means mostly below about 32%
Bfl-1 A1 inh = inhibitors of the anti-apoptotic protein A1, read as caspase activation; AID 2462; caspase activation, % (no concentration beside the values); 0.066% of 330,000 active; MEF A1-2A-BIM cells, Caspase-Glo 3/7 luminescence, 3 h; percent of clofoctol response, vehicle zero;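 active means over half of replicate activation scores above 10%, or exactly half above 10 with the replicate mean above 10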
TbMetRS inhib = Trypanosoma brucei MetRS inhibition | purified T. brucei MetRS, ATP depletion, Kinase-Glo luminescence | inhibition, % at 11.9 µM | 0.4% of 360,000 active;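 active means inhibition above a per-plate cutoff of the control wells' mean inhibition plus 3 SD, cut at about 5.5% in these data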;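 further: 0% = DMSO wells median and 100% = median of wells with control inhibitor compound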
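assay system = parasite MetRS enzyme | timing = 15 min preincubation, 2 h reaction, all 25 °C | evaluation = percent inhibition relative to median high and low control wells | medium = HEPES buffer containing pyrophosphatase, BSA, spermine, DTT | compound = single dose, 11.9 µM final nominal, 0.9% final DMSO | detection = Kinase-Glo luminescence, ATP depletion format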
MC4R antag cAMP = antagonists of human melanocortin 4 receptor (MC4R) | MC4R-expressing cells, MTII-stimulated cAMP, LANCE TR-FRET | P32245 | AID 540295 | 0.48% of 360,000 active | inhibition, % at 6.5 µM;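 active means inhibition above its plate's cutoff, the mean of tested wells on that plate plus 3 SD, cut at about 29% in these data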;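 further: 0% = Melanotan II alone and 100% = Melanotan II plus saturating MCL0020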
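Material: U2OS-MC4R stable cell line | Reagent: Melanotan II challenge after compound preincubation | Doses: One concentration, 6.5 µM nominal | Incubation: 30-min compound preincubation, 1-h Melanotan II challenge, 1-h detection, room temperature | Signal: TR-FRET cAMP assay | Replicates: One well per compound, no replicates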
NALP3 yeast inh = blocks the NALP3 inflammasome reconstituted in yeast; Yeast reconstituted NLRP3/ASC/caspase-1, beta-gal luminescence, 24 h; inhibition, % at 10 µM; 0.39% of 330,000 active;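 active means inhibition of 50% or more; inactive means inhibition below 50%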;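 further: plate controls were induced DMSO wells for no effect and uninduced yeast grown without galactose for full effect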
* hit, by the source's call; x = not tested or not shown.

SMILES	MC4R barr agon	NALP1 yeast inh	Bfl-1 A1 inh	TbMetRS inhib	MC4R antag cAMP	NALP3 yeast inh
O=C1/C(=C/c2cccnc2)Oc2cc(OS(=O)(=O)c3ccc(Cl)cc3)ccc21	-1	41*	0	0	9	15
CNc1ccc(C(=O)OCC(=O)NCc2ccc3c(c2)OCO3)cc1[N+](=O)[O-]	4	x	-1	0	-5	15
CCN(CC(=O)Nc1cccc(OC)c1)C(=O)c1ccco1	0	1	0	0	2	11
CC(=O)c1c(-c2ccc(Cl)cc2)c2ccccc2[nH]c1=O	-2	13	0	0	3	24
COc1ccc(N2C(=O)c3ccc(C(=O)Nc4ccccc4OC)cc3C2=O)cc1	1	10	1	-1	6	28
COC(=O)CN(c1ccccc1C)S(C)(=O)=O	1	31*	1	-2	-3	9
Cc1cc(Oc2ccc(Br)cc2)nc(SCC(=O)c2ccccc2)n1	8.6*	14	1	0	5	9
C[C@H]1C(=O)N(C)CCN1C(=O)c1ccccc1OC1CCN(S(C)(=O)=O)CC1	-2	24*	1	0	8	0
O=C(Nc1ccc(C2=NCCN2)cc1)c1ccc(C(=O)Nc2ccc(C3=NCCN3)cc2)c([N+](=O)[O-])c1	-2	35*	0	-1	-9	19
Cc1ccc(C(=O)O)cc1N=Cc1cc(Br)cc(Br)c1O	-2	70*	0	1	8	x
COc1ccc(C(C)(C)C)cc1NC(=O)c1ccc2ncsc2c1	4	3	2	0	15	42
COc1cccc(CN(C)C(=O)CC[C@H]2O[C@@H](n3ccc(=O)[nH]c3=O)[C@H](O)[C@@H]2O)c1	x	x	x	0	x	x
COc1ccc2sc(-c3ccc(S(C)(=O)=O)cc3)c(C#CCO)c2c1	1	x	1	-1	11	17
O=C(COc1ccccc1)Nc1ccc(CSc2ccccc2)cc1	10*	6	0	0	11	10
O=C(OCn1ncc(Cl)c(Cl)c1=O)c1ccc(F)cc1	x	-3	0	x	x	-3
CCCS(=O)(=O)NC(=O)C1(C)CCCN(C(=O)c2c(C)noc2C)C1 (centres undefined)	-1	x	x	0	20	x
C=C(CN(C)C)C(=O)c1cc(C)ccc1C	-4	x	x	0	47*	x
N=C1/C(=C/c2cccn2-c2ccc([N+](=O)[O-])cc2)C(=O)N=C2SC=CN12	-2	-5	0	1	-18	-18
CCCN(CCC)Cc1c(C(=O)N/N=C/c2ccncc2)nnn1-c1nonc1N	-2	9	1	0	9	3
C=CCn1c(SCC(=O)Nc2nccs2)nnc1-c1cc2cccc(OC)c2o1	9.3*	1	0	-1	1	10
Cc1ccc(-c2ccc(/C=N/n3cnnc3)o2)cc1Cl	-1	10	-1	0	5	26
CC1C/C(=C\c2cccnc2)C(=O)/C(=C/c2cccnc2)C1 (centres undefined)	-3	68*	2	0	12	x
O=C(CCc1ccccc1)NC(NC(=S)Nc1cccc(Cl)c1)C(Cl)(Cl)Cl (centres undefined)	6	20	1	-1	15	-5
O=C(C1CCCN(Cc2ccc([N+](=O)[O-])cc2)C1)N1CCCCC1 (centres undefined)	-1	32	1	0	5	7
COc1cc(C)c2sc3ccccc3c(=O)c2c1NCCN(C)C	1	x	x	0	-4	x
SMILES	MC4R barr agon	NALP1 yeast inh	Bfl-1 A1 inh	TbMetRS inhib	MC4R antag cAMP	NALP3 yeast inh
Fc1cccc(Nc2c3c(nc4ccccc24)CCC3)c1	0	20	0	-1	-2	24
CC(C)c1cccc(C2=CC(=O)C[C@H](c3ccc4c(c3)OCO4)C2)c1	0	x	0	0	-10	1
O=C(CSc1ccc(Cl)cc1)Nc1ccc(C2SCCS2)cc1	9.6*	3	0	0	5	12
CCCN(Cc1nnc(-c2cccs2)o1)C(=O)c1cccc(S(=O)(=O)N2CCOCC2)c1	0	x	1	0	1	-3
O=C(NC1CCCCC1)c1cc(-c2ccccc2O)on1	4	20	-2	0	1	7
CC(C)c1ccc(/C=C2\CC/C(=C\C=N\N(C)C)C2=O)cc1	-3	44*	1	1	-2	7
COc1ccccc1CNC(=O)CC(C)C	-1	8	2	0	1	-8
Cc1cccc(Nc2nc(-c3ccc(O)cc3O)cs2)n1	9.4*	12	-1	-1	12	23
O=C(COC(=O)/C=C/c1cc(Br)ccc1F)Nc1ccc2[nH]c(=O)[nH]c2c1	8.9*	x	0	0	2	10
CCOc1ccc(S(=O)(=O)Nc2ccc(C(=O)N/N=C(\C)c3ccc(-n4ccnc4)cc3)cc2)cc1	0	35*	0	-1	4	2
COC(=O)C(C(=O)OC)c1ncccc1NS(=O)(=O)c1ccc(C)cc1	x	x	x	0	x	x
N#CCn1nnc(-c2ccc3c(c2)OCO3)n1	1	29	6.7*	-1	23	16
CCOc1cc(CNCc2ccncc2)cc(Br)c1OCc1ccc(F)cc1	0	51*	0	0	2	43
Cc1ccc(NC(=O)c2ccccc2OCC(=O)c2ccccc2)cc1	8.6*	-2	0	-1	18	-10
O=C(COc1ccc2c3c(c(=O)oc2c1)CCC3)Nc1ccccn1	-3	2	-8	0	2	1
CC1CCCCC1NC(=O)CCS(=O)(=O)c1ccc(Cl)cc1 (centres undefined)	-1	x	1	0	12	4
O=C(N/C(=C/c1cccc([N+](=O)[O-])c1)C(=O)N1CCOCC1)c1ccccc1Br	-2	5	0	0	-1	12
CCc1nc(Nc2ccc3c(c2)OCCO3)c2oc3ccccc3c2n1	5	34*	x	-1	-4	10
Clc1cccc(OCCN2CCN(CCOc3cccc(Cl)c3)CC2)c1	2	64*	0	0	3	40
CC(=O)OC[C@]12CC[C@H]3[C@@](C)(CC[C@H]4C(C)(C)CCC[C@]34C)[C@@H]1C[C@H](C1=CC(=O)O[C@H]1OC(C)=O)O2	x	x	62*	x	x	9
CCOC(=O)C1C(c2ccc(O)c(OC)c2)NC(=O)NC1(O)C(F)(F)F (centres undefined)	0	34*	0	0	9	6
CC(C)Cc1nnc(NC(=O)CCC(=O)Nc2ccccc2)s1	-2	8	0	0	15	-6
Oc1ccccc1-c1nc(NCc2cccnc2)c2ccccc2n1	-3	0	0	0	-2	15
Cc1noc(C)c1NC(=O)N(C)C[C@@H]1Oc2ncc(Br)cc2C(=O)N([C@@H](C)CO)C[C@@H]1C	-2	x	x	-1	4	x
O=C(CSc1ncccc1C(=O)O)NC1CCCCC1	0	-4	5.5*	-1	-3	1

Screening data from PubChem.
